According to ChEMBL document CHEMBL3046812, “Synthesis, fungicidal activity, and 3D-QSAR of pyridazinone-substituted 1,3,4-oxadiazoles and 1,3,4-thiadiazoles” (2002):

tested on: Puccinia recondita; assay: Antifungal activity against Puccinia recondita infected wheat leaves after 10 days relative to triadimefon; type: functional
Summary of the method: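 Wheat leaves inoculated with Puccinia recondita uredospores mixed 1:10 with talcum powder, held 24 h in a moist chamber, then sprayed once dry with 0.001 M compound solutions in water/DMF (5:1, with Sorpal-144). Plants kept in greenhouse; percent disease control versus untreated pots scored 10 days after treatment. Three replicates; triadimefon reference tested at 100 ppm under identical conditions.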

| SMILES | inhibition (INH) [%] |
| --- | --- |
| COc1ccc(Nc2nnc(-c3nn(-c4ccc(Cl)cc4)c(C)cc3=O)o2)cc1 | 0.8 |
| Cc1cc(=O)c(-c2nnc(Nc3cccc(C(F)(F)F)c3)s2)nn1-c1c(Cl)cccc1Cl | 0.5 |
| Cc1cc(=O)c(-c2nnc(Nc3cccc(C(F)(F)F)c3)s2)nn1-c1ccc(Cl)cc1 | 0.6 |
| Cc1cc(=O)c(-c2nnc(Nc3ccccc3F)s2)nn1-c1ccccc1 | 0.5 |
| Cc1cc(=O)c(-c2nnc(Nc3ccccc3F)o2)nn1-c1c(Cl)cccc1Cl | 0.8 |
| Cc1cc(=O)c(-c2nnc(Nc3ccccc3)s2)nn1-c1ccccc1Cl | 0.1 |
| Cc1ccc(-n2nc(-c3nnc(Nc4ccccc4F)o3)c(=O)cc2C)c(C)c1 | 0.8 |
| Cc1cc(=O)c(-c2nnc(Nc3cccc(C(F)(F)F)c3)o2)nn1-c1ccc(Cl)cc1 | 0.9 |
| Cc1cc(=O)c(-c2nnc(Nc3ccccc3)s2)nn1-c1ccc(Cl)cc1Cl | 0.2 |
| Cc1cc(=O)c(-c2nnc(Nc3ccccc3F)o2)nn1-c1ccccc1 | 0.9 |
| Cc1ccc(-n2nc(-c3nnc(Nc4cccc(C(F)(F)F)c4)s3)c(=O)cc2C)c(C)c1 | 0.9 |
| Cc1cc(=O)c(-c2nnc(Nc3ccccc3)o2)nn1-c1ccccc1Cl | 0.1 |
| Cc1cc(=O)c(-c2nnc(Nc3cccc(C(F)(F)F)c3)s2)nn1-c1ccc(Cl)cc1Cl | 0.9 |
| Cc1cc(=O)c(-c2nnc(Nc3ccccc3F)o2)nn1-c1ccccc1Cl | 0.8 |
| Cc1cc(=O)c(-c2nnc(Nc3ccccc3F)o2)nn1-c1cc(Cl)c(Cl)cc1Cl | 0.9 |
| Cc1cc(=O)c(-c2nnc(Nc3ccccc3F)o2)nn1-c1ccc(Cl)cc1 | 0.7 |
| Cc1cc(=O)c(-c2nnc(Nc3ccccc3F)s2)nn1-c1ccc(Cl)cc1 | 0.5 |
| Cc1cc(=O)c(-c2nnc(Nc3cccc(C(F)(F)F)c3)s2)nn1-c1ccccc1Cl | 0.7 |
| Cc1cc(=O)c(-c2nnc(Nc3ccccc3F)s2)nn1-c1cc(Cl)c(Cl)cc1Cl | 0.6 |
| Cc1cc(=O)c(-c2nnc(Nc3ccccc3F)s2)nn1-c1ccc(Cl)cc1Cl | 0.8 |
| Cc1ccc(-n2nc(-c3nnc(Nc4cccc(C(F)(F)F)c4)o3)c(=O)cc2C)c(C)c1 | 0.7 |
| Cc1ccc(-n2nc(-c3nnc(Nc4ccccc4F)s3)c(=O)cc2C)c(C)c1 | 0.9 |
| Cc1cc(=O)c(-c2nnc(Nc3cccc(C(F)(F)F)c3)s2)nn1-c1cc(Cl)c(Cl)cc1Cl | 0.7 |
| Cc1cc(=O)c(-c2nnc(Nc3ccccc3F)s2)nn1-c1ccccc1Cl | 0.1 |
| Cc1cc(=O)c(-c2nnc(Nc3ccccc3F)s2)nn1-c1c(Cl)cccc1Cl | 0.3 |
| Cc1cc(=O)c(-c2nnc(Nc3cccc(C(F)(F)F)c3)s2)nn1-c1ccccc1 | 0.6 |
| Cc1cc(=O)c(-c2nnc(Nc3cccc(C(F)(F)F)c3)o2)nn1-c1ccccc1Cl | 0.9 |
